Test results: paper PMC7709139 (Molecular imaging, 2015)
Numbered stars: 1 amine (or outer) side, 2 acyl side, 3 side chain; on linkers, the order of the positions; unused ones are H or OH. Bridge positions count the residues as written; N and C are the ends. Side chains are listed from the residue outwards. Ends that are not written are not given here. Peptide text beside a SMILES is read from it. * marks the point of attachment. X1 = CC(=NO)C(C)(C)NCCC(CCNC(C)(C)C(C)=NO)CCN*; Glutaryl = O=C(CCCC(=O)[*:2])[*:1]

Tests used:
MKN-45 xenografts [1] = test system: MKN-45 xenografts; parameters: species or system athymic female nude mice (human MKN-45 tumor); settings: in vivo
[2] = test system: extracellular domain of human Met; settings: fluorescence polarization; cited from earlier work
shed Met = experiment: Plasma shed Met electrochemiluminescent immunoassay; type: in vivo, human Met in mouse xenograft plasma; settings: for slope plasma shed Met/tumor mass: PHA-treated
In short: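 Blood was collected into EDTA tubes and centrifuged. Plasma was fast-frozen and stored at −70°C; samples from radiolabel-imaged mice were assayed after the radioactivity had decayed. Soluble Met ectodomain was measured by two-site electrochemiluminescent immunoassay with ruthenium-chelate-tagged detection antibody, against a recombinant Met ectodomain–IgG-Fc standard. Naive cohorts were sampled at 1–4 weeks, imaged cohorts at the end. Values were correlated with tumour mass by Spearman analysis, and slopes were given as ng/mL per g.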

Met (U87-MG cells) = experiment: Saturation binding, U87-MG cells; parameters: species or system human
In short: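 U87-MG cells were grown in DMEM with 2 mM L-glutamine, 0.1 mM NEAA, 1 mM pyruvate and 10% FBS, then placed in tubes (0.2–1.0 × 10⁶ cells) on the assay day. Duplicates were incubated with 0.2–10 nM ⁹⁹ᵐTc-labelled Met peptide for 2 h at 4°C, with nonspecific binding defined by 10^−6.3 M unlabelled peptide. Pellets were washed twice with PBS and counted. MKN-45 cells were plated (0.2 × 10⁶/well) the day before and trypsinised for counting. Kd and Bmax came from one-site nonlinear fits.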

in vivo [3] = experiment: in vivo; parameters: species or system athymic female nude mice (human U87-MG tumor); settings: female, athymic nude (Ncr-nu/nu), mouse, iv, total radioactivity
U87-MG xenografts = experiment: in vivo; parameters: species or system athymic female nude mice (human U87-MG tumor)
MKN-45 xenografts [4] = type: in vivo, athymic female nude mice (human MKN-45 tumor); settings: 60 minutes postinjection
in vivo [5] = experiment: in vivo; parameters: species or system athymic female nude mice (human SNU-16 tumor); settings: female, athymic nude (Ncr-nu/nu), mouse, iv, total radioactivity
SNU-16 xenografts = experiment: in vivo; parameters: species or system athymic female nude mice (human SNU-16 tumor)
MKN-45 xenografts [6] = experiment: in vivo; parameters: species or system athymic female nude mice (human MKN-45 tumor)
in vivo [7] = experiment: in vivo; parameters: species or system athymic female nude mice (human MKN-45 tumor); settings: female, athymic nude (Ncr-nu/nu), mouse, iv, total radioactivity
[8] = test system: tumor responses to Met-targeted therapeutics; settings: ref [19],[26],[47],[48], cited from earlier work
MKN-45 xenografts [9] = experiment: Longitudinal [^99mTc]-Met peptide SPECT imaging during PHA 665752 treatment; type: in vivo, athymic female nude mice (human MKN-45 tumor); settings: for decrease in [^99mTc]-Met peptide tumor uptake (%ID/g) vs vehicle: PHA 665752 15 mg/kg i.p. daily
In short: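 Female nude mice carried s.c. MKN-45 xenografts, 30–50 mm³ at baseline. They received the Met TKI at 15 mg/kg i.p. in 5% DMSO:saline, or vehicle, daily for 3–4 weeks. SPECT/CT imaging was done 90 min after injection of ⁹⁹ᵐTc-labelled Met peptide, at baseline and then weekly. Tumour uptake was expressed as %ID/g normalised to a 20 g mouse. n = 9 per group; groups were compared by Welch t-test.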

[10] = test system: human lung carcinoma cells; settings: cited from earlier work
MKN-45 xenografts [11] = experiment: Tumor weight and histologic grading; type: in vivo, athymic female nude mice (human MKN-45 tumor)
In short: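 SPECT-imaged MKN-45 mice, given the Met TKI daily i.p. or vehicle, were euthanised after the last imaging session at 3 weeks. Tumours were weighed (> 0.5 g counted) and formalin-fixed, paraffin-embedded sections were stained with H&E (necrosis, graded up to +4 severe) or ApopTag (apoptosis).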

MKN-45 xenografts [12] = experiment: Tumor volume by 3D ultrasonography, [^99mTc]-Met peptide imaged cohort; type: in vivo, athymic female nude mice (human MKN-45 tumor); settings: 15 mg/kg i.p. daily
In short: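 After each weekly SPECT/CT session in the daily-dosed MKN-45 cohort (Met TKI 15 mg/kg i.p.), 3D ultrasonography was run at 40 MHz with a 0.076 mm step size. Tumour volume was obtained with a parallel ROI algorithm and expressed as % increase from baseline. n = 9 per group; groups were compared by Welch t-test (p < .05).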

MKN-45 xenografts [13] = experiment: Longitudinal Cy5^⋆⋆-Met peptide fluorescence imaging during PHA 665752 treatment; type: in vivo, athymic female nude mice (human MKN-45 tumor); settings: for decrease in Cy5^⋆⋆-Met fluorescent signal intensity in tumors vs vehicle: PHA 665752 5 days on/2 days off, n = 9, p < .05
Met tyrosine kinase = settings: cited from earlier work
MKN-45 xenografts [14] = experiment: Tumor weight and histologic grading, Cy5^⋆⋆-Met peptide imaged cohort; type: in vivo, athymic female nude mice (human MKN-45 tumor); settings: treated
In short: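 Fluorescence-imaged MKN-45 mice, given the Met TKI 5 days on/2 days off or vehicle, were euthanised after the last imaging session (18 or 25 days). Tumours were weighed (fraction > 0.5 g), fixed in 10% neutral-buffered formalin and paraffin-embedded. Sections were stained with H&E for necrosis and ApopTag for apoptosis, then graded. n = 9 per group.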

[15] = test system: gastric carcinoma cells (including MKN-45 cells); settings: cited from earlier work
[16] = target: T1, hepatocyte growth factor tyrosine kinase receptor (Met) (human (endogenous in MKN-45 and U87-MG), UniProt P08581 25-1390); experiment: in vivo biodistribution with blocking
[17] = target: T1, hepatocyte growth factor tyrosine …; experiment: radioligand binding

T1 sequence (P08581 25-1390): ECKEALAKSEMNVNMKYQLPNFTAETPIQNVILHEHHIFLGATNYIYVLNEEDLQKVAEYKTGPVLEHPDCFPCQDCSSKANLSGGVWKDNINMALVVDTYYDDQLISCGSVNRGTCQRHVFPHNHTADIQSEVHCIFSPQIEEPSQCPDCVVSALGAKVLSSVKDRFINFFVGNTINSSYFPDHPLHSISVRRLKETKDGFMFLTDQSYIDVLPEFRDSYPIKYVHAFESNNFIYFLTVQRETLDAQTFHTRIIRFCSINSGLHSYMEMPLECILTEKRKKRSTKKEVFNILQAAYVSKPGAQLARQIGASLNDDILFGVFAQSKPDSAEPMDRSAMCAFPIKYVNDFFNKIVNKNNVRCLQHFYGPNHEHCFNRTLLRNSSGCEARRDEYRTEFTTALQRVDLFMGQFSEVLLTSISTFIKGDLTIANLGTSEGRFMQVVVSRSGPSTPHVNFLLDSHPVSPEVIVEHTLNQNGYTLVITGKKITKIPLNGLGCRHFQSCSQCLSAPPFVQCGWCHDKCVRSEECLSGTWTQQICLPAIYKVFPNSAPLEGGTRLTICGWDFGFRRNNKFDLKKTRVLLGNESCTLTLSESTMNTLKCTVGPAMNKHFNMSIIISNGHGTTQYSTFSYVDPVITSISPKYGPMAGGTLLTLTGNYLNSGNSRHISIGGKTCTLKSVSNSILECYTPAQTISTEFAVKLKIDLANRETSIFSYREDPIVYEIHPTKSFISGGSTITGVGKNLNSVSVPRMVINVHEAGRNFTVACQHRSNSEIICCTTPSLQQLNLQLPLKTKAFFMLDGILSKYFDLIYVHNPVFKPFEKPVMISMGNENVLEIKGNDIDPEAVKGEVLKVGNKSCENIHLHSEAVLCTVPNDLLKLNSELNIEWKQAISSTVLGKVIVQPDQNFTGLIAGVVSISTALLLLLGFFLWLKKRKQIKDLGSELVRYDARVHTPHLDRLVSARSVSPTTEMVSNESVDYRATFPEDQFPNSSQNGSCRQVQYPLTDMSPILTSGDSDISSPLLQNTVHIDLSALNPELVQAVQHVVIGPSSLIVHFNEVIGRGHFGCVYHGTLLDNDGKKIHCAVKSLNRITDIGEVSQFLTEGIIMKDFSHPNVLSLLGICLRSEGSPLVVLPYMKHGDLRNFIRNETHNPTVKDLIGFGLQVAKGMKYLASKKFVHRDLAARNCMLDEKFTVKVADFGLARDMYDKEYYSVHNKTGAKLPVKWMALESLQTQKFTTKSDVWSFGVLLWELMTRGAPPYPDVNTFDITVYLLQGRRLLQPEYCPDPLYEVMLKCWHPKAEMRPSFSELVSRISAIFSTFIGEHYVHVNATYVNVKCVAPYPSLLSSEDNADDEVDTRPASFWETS

Molecule: CC(=O)N[C@@H](C)C(=O)NCC(=O)N[C@@H](CO)C(=O)N[C@H]1CSSC[C@@H](C(=O)N[C@@H](Cc2ccc(O)cc2)C(=O)N[C@@H](CCC(=O)O)C(=O)N[C@H](C(=O)N[C@@H](CCC(=O)O)C(=O)NCC(=O)N[C@H](C(=O)NCC(=O)NCC(=O)NCC(=O)N[C@@H](CCCCNC(=O)CCCC(=O)NCCC(CCNC(C)(C)C(C)=NO)CCNC(C)(C)C(C)=NO)C(N)=O)[C@@H](C)O)[C@@H](C)O)NC(=O)[C@H](Cc2c[nH]c3ccccc23)NC(=O)[C@@H]2CSSC[C@H](NC(=O)[C@H](Cc3ccc(O)cc3)NC1=O)C(=O)N[C@@H](CO)C(=O)NCC(=O)N1CCC[C@H]1C(=O)N1CCC[C@H]1C(=O)N[C@@H](CCCNC(=N)N)C(=O)N[C@@H](Cc1ccccc1)C(=O)N[C@@H](CCC(=O)O)C(=O)N2 (some centres unmarked) [[^99mTc]-Met peptide, metal not drawn] (Ac-AGSCYCSGPPRFECWCYETEGTGGGK([Glutaryl-X1])-NH2; disulfide 4-16, 6-14; C-terminus assumed)
- reduction in slope (%ID/g), larger vs smaller tumors (MKN-45 xenografts [1]): 2-3 fold
- slope (%ID/g) of total uptake per tumor vs tumor weight (MKN-45 xenografts [1]): 4.2 %ID/g
- IC50 [2]: ~200 nM
- effect on shed Met plasma concentrations (shed Met; imaged vs nonimaged xenografts): does not appear to alter shed Met plasma concentrations
- specific binding (Met (U87-MG cells); U87-MG cells (low Met), 2 hours at 4°C): < 40%
- Bmax U87-MG lower than MKN-45 (Met (U87-MG cells); U87-MG vs MKN-45 cells): ~ 90 fold
- tissue uptake at 1 h (in vivo [3]): 1.19 ± 0.11 %ID/g
- tissue uptake at 2 h (in vivo [3]): 0.71 ± 0.15 %ID/g
- tissue uptake at 3 h (in vivo [3]): 0.58 ± 0.09 %ID/g
- tumor to muscle ratio reduced vs MKN-45 (U87-MG xenografts): 10-16 fold
- visualization of MKN-45 tumors (MKN-45 xenografts [4]): clearly visualized at 60 minutes
- tissue uptake at 0.5 h (in vivo [5]): 4.59 ± 0.5 %ID/g
- tissue uptake at 1 h (in vivo [5]): 2.61 ± 0.82 %ID/g
- tissue uptake at 2 h (in vivo [5]): 1.3 ± 0.34 %ID/g
- tumor to muscle ratio reduced vs MKN-45 (SNU-16 xenografts): 2-4 fold
- uptake in nontarget tissues (SNU-16 xenografts): comparable to the MKN-45 xenografts
- clearance (MKN-45 xenografts [6]): > 70%
- kidney to muscle ratio exceeding tumor to muscle ratio (MKN-45 xenografts [6]): 1.6-3 fold
- primary route of excretion (MKN-45 xenografts [6]): renal clearance as the primary route of excretion
- tissue to tissue ratio at 0.5 h (in vivo [7]): 9.8 ± 2.1
- tissue to tissue ratio at 1 h (in vivo [7]): 30.1 ± 3.3
- tissue to tissue ratio at 2 h (in vivo [7]): 49.6 ± 11.3
- tissue to tissue ratio at 3 h (in vivo [7]): 55.2 ± 13.4

Molecule: OC[C@H]1OC(O)[C@H]([18F])[C@@H](O)[C@@H]1O (some centres unmarked) [[^18F]FDG, [^18F]fluorodeoxyglucose]
- PET detection of tumor response to crizotinib ([8]; Met intracellular kinase inhibition): failed to detect tumor responses
- PET detection of tumor response to CE-355621 ([8]; mAb targeting the Met extracellular domain): detected early tumor responses

Molecule: Cys4–16, 6–14; Ac-Ala-Gly-Ser-Cys-Tyr-Cys-Ser-Gly-Pro-Pro-Arg-Phe-Glu-Cys-Trp-Cys-Tyr-Glu-Thr-Glu-Gly-Thr-Gly-Gly-Gly-Lys (bicyclic or more) [unlabeled Met peptide]
- IC50 [2]: 90 nM

Molecule: Cc1[nH]c(/C=C2\C(=O)Nc3ccc(S(=O)(=O)Cc4c(Cl)cccc4Cl)cc32)c(C)c1C(=O)N1CCC[C@@H]1CN1CCCC1 [PHA 665752, (2R)-1-[[5-[(Z)-[5-[[(2,6-dichlorophenyl)methyl]sulfonyl]-1,2-dihydro-2-oxo-3H-indol-3-ylidene]methyl]-2,4-dimethyl-1H-pyrrol-3-yl]–carbonyl]-2-(1-pyrrolidinylmethyl) pyrrolidine]
- increase in plasma shed Met (ng/mL per g tumor) vs vehicle (shed Met; 1, 2, and 3 to 4 weeks after treatment): ~ 2 fold
- slope plasma shed Met/tumor mass (shed Met; imaged xenografts, n = 7 (vehicle 43.7)): 77.7 (ng/mL)/(g)
- slope plasma shed Met/tumor mass (shed Met; nonimaged xenografts (vehicle 43.8)): 77.5 (ng/mL)/(g)
- tumor uptake of [^99mTc]-Met peptide after PHA 665752 (MKN-45 xenografts [9]; MKN-45 xenografts): significantly decreased as early as 1 week
- decrease in [^99mTc]-Met peptide tumor uptake (%ID/g) vs vehicle (MKN-45 xenografts [9]; day 8, n = 9, p = .005): 43%
- decrease in [^99mTc]-Met peptide tumor uptake (%ID/g) vs vehicle (MKN-45 xenografts [9]; day 21, n = 9, not significant): 25%
- total surface Met expression [10]: total surface Met expression increased
- tumors with moderately severe apoptosis (MKN-45 xenografts [11]; ApopTag, after 3 weeks PHA 665752): 22%
- fraction of severely necrotic tumors (MKN-45 xenografts [11]; H&E, after 3 weeks PHA 665752 (vehicle also 78%)): 78%
- fraction of tumors > 0.5 g (MKN-45 xenografts [11]; after 3 weeks PHA 665752): 44%
- decrease in tumor volume vs vehicle (MKN-45 xenografts [12]; day 8, n = 9, not significant): 25%
- decrease in tumor volume vs vehicle (MKN-45 xenografts [12]; day 21, n = 9, p = .016): 55%
- fluorescent signal intensity and tumor volume vs vehicle (MKN-45 xenografts [13]; 25 days, n = 6 treated, 5 vehicle): these decreases were not significant
- decrease in Cy5^⋆⋆-Met fluorescent signal intensity in tumors vs vehicle (MKN-45 xenografts [13]; 11 days): 54%
- decrease in Cy5^⋆⋆-Met fluorescent signal intensity in tumors vs vehicle (MKN-45 xenografts [13]; 18 days): 55%
- tumorigenicity, apoptosis and necrosis (Met tyrosine kinase): reduction of tumorigenicity accompanied with increases in apoptosis and necrosis
- tumors with minimal (1+) apoptosis (MKN-45 xenografts [14]; 18 or 25 days (vehicle 78%)): 33%
- tumors > 0.5 g (MKN-45 xenografts [14]; 18 or 25 days (vehicle 89%)): 78%
- drug resistance on prolonged exposure [15]: acquired drug resistance associated with increased levels of Met
- extracellular Met expression [15]: extracellular Met expression appeared unchanged
- inhibition of Met phosphorylation [15]: pronounced inhibition of Met phosphorylation

Molecule: Cc1cn([C@H]2C[C@H]([18F])[C@@H](CO)O2)c(=O)[nH]c1=O [[^18F]FLT, [^18F]fluorothymidine]
- PET detection of tumor response to crizotinib and BAY 853474 [8]: detected a robust tumor response

Molecule: Ac-AGSCYCSGPPRFECWCYETEGTGGGK (disulfide 6-14, 4-16; also: trifluoroacetate salt) [unlabeled Met peptide (AH-111972 trifluoracetate salt [DX-1662])]
- percent decrease of tumor to muscle ratio of [^99mTc]-Met peptide [16]: 53%

Molecule: Ac-AGSCYCSGPPRFECWCYETEGTGGGK(cPn216) (disulfide 6-14, 4-16; also: 99mTc chelated by cPn216) [[^99mTc]-Met peptide (AH-113018)]
- Kd [17]: 3.31 nM
